The record followed here is ChEMBL document CHEMBL1125193, “3-(5-Alkyl-4-hydroxy-3-methoxy-1-naphthalenyl)-2-methyl-2-propenoic acids as orally active inhibitors of IL-1 generation” (J Med Chem, 1991).

Data set [1] is described as follows: C6h was measured as concentration obtained after 6 hr of oral administration in air pouch exudate after oral administration to male F344 rats. Type of data set: ADME, organism-based. Conditions: F344, rat, read-out: C6h. Put shortly: (§1)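 Male F344 rats given 50 mg/kg orally; drug measured in air-pouch exudate, with concentration at 6 h post-dose and exudate half-life derived; mean ± SEM of 5 rats.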

The nature of data set [2]: Half life was measured as time taken to reach the half of the initial dose in air pouch exudate after oral administration to male F344 rats. Format: ADME, organism-based. To be noted: F344, rat. In a few lines: as §1
A short description of data set [3]: Half life was measured as time taken to reach the half of the initial dose in the blood after oral administration to male F344 rats. Type of data set: ADME, organism-based. Conditions: F344, rat. In a few lines:
(§2)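 Plasma half-life after a single oral dose of 50 mg/kg to male F344 rats; mean ± SEM, 2-3 rats per compound.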

A short description of data set [4]: Area under curve was measured from the graph obtained from concentration Vs time after oral administration to male F344 rats. Type of data set: ADME, organism-based. Conditions: F344, rat, in vivo. In a few lines: (§3)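 Plasma AUC over 0-4 h from concentration-time course after a single oral dose of 50 mg/kg to male F344 rats; mean ± SEM, 2-3 rats per compound.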

For a further data set, the species on record is Homo sapiens. As to the kind of experiment: Concentration to inhibit human monocyte in blood (IL 1 Generation). Format: functional. Put shortly:
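Human monocytes stimulated with LPS ± compound; IL-1 by LAF assay, quantified against a recombinant human IL-1 standard curve. IC50 by least-squares method, mean of two or more experiments.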

The species entered for data set [5] is Rattus norvegicus. As to the kind of experiment: Concentration to inhibit rat macrophase […] (IL 1 Generation). Format: functional. Put shortly:
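Rat (Fisher) peritoneal macrophages elicited by i.p. 2.5% glycogen and harvested after 4 days. Adherent cells (0.5 × 10^6/well, RPMI 1640 + 1% heat-inactivated normal rat serum, 1.5 h at 37 °C) cultured 4 h with LPS 1 ng/mL ± compound. Intracellular IL-1 by LAF assay against recombinant human IL-1α standard; IC50 by least squares, mean of duplicates.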

The test system of data set [6] is Rattus norvegicus. As to the kind of experiment: Percent inhibition was measured by in vivo by air pouch model on five rats by local administration at 100 uM. Type of data set: functional. Put shortly: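 Rat CMC-LPS air-pouch model, 5 rats per group. Compound dissolved in 5% EtOH-RPMI 1640 with 30% heat-inactivated autologous serum, given locally to 100 μM final exudate concentration at 30 min before and just before LPS. Exudate collected 4 h after LPS; IL-1 by LAF assay against recombinant human IL-1α standard.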

For data set [7], the system named is Rattus norvegicus. As to the kind of experiment: Percent inhibition was measured in vivo by air pouch model on five rats by oral administration at 200 uM. Type of data set: functional. In a few lines: (§4)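 Rat CMC-LPS air-pouch model, 5 rats per group. Compound given orally in 0.5% methyl cellulose 2 h before LPS at 200, 50 or 25 mg/kg. Exudate collected 4 h after LPS; extra- and intracellular IL-1 by LAF assay against recombinant human IL-1α standard.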

The test system of data set [8] is Rattus norvegicus. Nature of the data set: Percent inhibition was measured in vivo by air pouch model on five rats by oral administration at 25 uM. Type of data set: functional. Conditions: in the assay text read “25 mg/kg” for “25 uM”. Put shortly:
as §4

The subject of data set [9] is Rattus norvegicus. Nature of the data set: Percent inhibition was measured on untreated rat paw at a dose of 100 mg/kg. Format: functional. In a few lines: (§5)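 Rat adjuvant arthritis. Compound given orally once daily from first day of adjuvant treatment at 12.5-100 mg/kg. Adjuvant-untreated paw swelling measured by plethysmometer on day 15; inhibition versus control. Mean ± SEM of 6-10 animals.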

Data set [10] has as its system Rattus norvegicus. Nature of the data set: Percent inhibition was measured on untreated rat paw at a dose of 25 mg/kg. Format: functional. Put shortly:
as §5

In data set [11] the test system is Rattus norvegicus. As to the kind of experiment: Percent inhibition was measured on untreated rat paw at a dose of 50 mg/kg. Type of data set: functional. Put shortly: as §5
For data set [12], the system named is Rattus norvegicus. Nature of the data set: Percent inhibition was measured on untreated rat paw at a dose of 12.5 mg/kg. Format: functional. In a few lines: as §5
The subject of data set [13] is Rattus norvegicus. Nature of the data set: Percent swelling was measured on untreated rat paw at a dose of 12.5 mg/kg. Type of data set: functional. Put shortly:
as §5

The test system of data set [14] is Rattus norvegicus. Nature of the data set: Percent swelling was measured on untreated rat paw at a dose of 25 mg/kg. Type of data set: functional. Put shortly: as §5
Data set [15] has as its system Rattus norvegicus. As to the kind of experiment: Percent swelling was measured on untreated rat paw at a dose of 50 mg/kg. Type of data set: functional. In a few lines: as §5
For data set [16], the system named is Rattus norvegicus. As to the kind of experiment: Percent inhibition was measured in vivo by air pouch model on five rats by oral administration at 50 uM. Type of data set: functional. To be noted: in the assay text read “50 mg/kg” for “50 uM”. Put shortly: as §4
The subject of data set [17] is Rattus norvegicus. As to the kind of experiment: Percent swelling was measured on untreated rat paw at a dose of 100 mg/kg. Type of data set: functional. In a few lines: as §5
Data set [18] can be described thus: Area under curve was measured from the graph obtained from concentration Vs time. Format: ADME. Put shortly:
as §3

Data set [19] can be described thus: Half life was measured as time taken to reach the half of the initial dose in air pouch exudate. Format: ADME. In a few lines:
as §1

A short description of data set [20]: Half life was measured as time taken to reach the half of the initial dose in the blood. Format: ADME, tissue-based. In a few lines:
as §2

The nature of data set [21]: C6h was measured as concentration obtained after 6 hr of oral administration in air pouch exudate. Type of data set: ADME. Conditions: read-out: C6h. In a few lines: as §1
Data set [22] is filed under the species Rattus norvegicus. Nature of the data set: Percent inhibition was measured on untreated rat paw at different dosage forms. Format: functional. In a few lines: as §5
The species named for data set [23] is Rattus norvegicus. Nature of the data set: Percent swelling was measured on untreated rat paw at different dosage forms. Format: functional. In a few lines:
as §5

The mark [24] stands for this setting: in the assay text read “200 mg/kg” for “200 uM”.
Setting [25] is: in the assay text read “at 200 mg/kg” for “at 200 uM”.

Molecules are shown by their SMILES.

A word on the half-life: it is the time in which the quantity being followed falls by half. As a reminder, the AUC is the area under the concentration-time curve, a measure of exposure. Broadly, the IC50 is the concentration at which inhibition is half-maximal. A high value points to lower potency. One may read the Inhibition as the relative decrease from the control value, in per cent. Lower therefore signals little suppression. In general, inhibition in vivo refers to the drop in the measured response relative to a control, in per cent. Read a high inhibition in vivo as strong suppression. `CCc1cccc2c(/C=C(/C)C(=O)O)cc(OC)c(O)c12`: in [1], the concentration at 6 h stood at 8760 ng/mL. Further, the half-life in data set [2] was 4.15 h; in data set [3], 1.72 h. In [4], the exposure (AUC) came to 418 µg·h/mL. The IC50 in the data set filed under Homo sapiens amounted to 3 µM; in the data set listed under Rattus norvegicus [5], 1.4 µM. Also, the Inhibition with Rattus norvegicus [6] was 94%; in the data set with Rattus norvegicus [7] (setting [24]) it was 91%; in the data set with Rattus norvegicus [8] it was 40%; in the data set on Rattus norvegicus [16] it was 65%. Besides, the inhibition in vivo at 100 mg/kg with Rattus norvegicus [9] turned out to be 51.4%. In the data set with Rattus norvegicus [10], this molecule gave an inhibition in vivo at 25 mg/kg of 34.1%. Further, in the data set with Rattus norvegicus [11], the inhibition in vivo at 50 mg/kg came to 38.8%. Further, the inhibition in vivo at 12.5 mg/kg in the data set with Rattus norvegicus [12] was 20.1%. The Swelling is 44.1% with Rattus norvegicus [13], 36.4% in the data set with Rattus norvegicus [14], 33.8% in the data set with Rattus norvegicus [15] and 26.8% with Rattus norvegicus [17].
`CCc1cccc2c(/C=C(\C)C(=O)O)cc(OC)c(O)c12` had a half-life in data set [3] of 0.44 h. For the same molecule, the AUC in data set [4] was 108 µg·h/mL. In addition, the figures for the 50% inhibitory concentration (IC50) in the data set listed under Homo sapiens and in the data set filed under Rattus norvegicus [5] were 4.8 µM and 2 µM, respectively. In addition, the Inhibition in the data set on Rattus norvegicus [6] was 85%; with Rattus norvegicus [7] (setting [25]), 36%.
On to `CCCc1cccc2c(/C=C(\C)C(=O)O)cc(OC)c(O)c12`, for which the half-life in data set [3] was 1.07 h. In data set [4], this molecule showed an AUC of 60.4 µg·h/mL. Also, the 50% inhibitory concentration (IC50) in the data set filed under Homo sapiens and in the data set filed under Rattus norvegicus [5] was 1 µM each time. For the same molecule, the Inhibition with Rattus norvegicus [6] is 91%; in the data set with Rattus norvegicus [7] (setting [25]), 67%; in the data set with Rattus norvegicus [16], 4%.
With `CCCc1cccc2c(/C=C(/C)C(=O)O)cc(OC)c(O)c12`, the AUC in [18] turned out to be 189 µg·h/mL. In addition, the half-life was 2.05 h in data set [19] and 1.07 h in data set [20]. In addition, the 50% inhibitory concentration (IC50) in the data set listed under Homo sapiens was determined as 1 µM; in the data set filed under Rattus norvegicus [5] it was 1.1 µM. Moreover, the results for the Inhibition with Rattus norvegicus [6], in the data set on Rattus norvegicus [7] (setting [24]) and in the data set on Rattus norvegicus [16] were 87%, 86% and 33%, respectively. Besides, the inhibition in vivo at 100 mg/kg in the data set with Rattus norvegicus [9] was 53.6%. The molecule further returned an inhibition in vivo at 25 mg/kg in the data set on Rattus norvegicus [10] of 8%. Also, testing at 50 mg/kg in the data set with Rattus norvegicus [11] gave an inhibition in vivo of 46.6%. In the data set on Rattus norvegicus [12], this molecule displayed an inhibition in vivo at 12.5 mg/kg of 17%. Moreover, the Swelling with Rattus norvegicus [13] is given as 45.8%; with Rattus norvegicus [14] it was 50.8%; in the data set on Rattus norvegicus [15] it was 29.5%; in the data set on Rattus norvegicus [17], 25.6%. Also, the concentration at 6 h in data set [21] stood at 1940 ng/mL.
Molecule `COc1ccc2c(c1)c(CC(=O)O)c(C)n2C(=O)c1ccc(Cl)cc1` [INDOMETHACIN] had an Inhibition in the data set listed under Rattus norvegicus [22] of 47.8%. Moreover, in the data set listed under Rattus norvegicus [23], the Swelling is on record as 28.8%.
